The values below come from ChEMBL document CHEMBL2346582, “Guanidino anthrathiophenediones as G-quadruplex binders: uptake, intracellular localization, and anti-Harvey-Ras gene activity in bladder cancer cells” (J Med Chem, 2013).

As a reminder, the Kd is the constant that tells how readily two partners part at equilibrium.

Calls of active or inactive are those of the source. No cut-off for these calls is given here. Some results are limits rather than exact numbers.

The species named for series [1] is Homo sapiens. As to the kind of experiment: Thermal stabilization of human NRAS G-quadruplex FAM-GGGAGGGGCGGGUCUGGG-TAMRA RNA assessed as melting temperature at 1:1 DNA:ligand ratio by FRET assay. A digest of the protocol: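 FRET melting in 50 mM Tris-HCl pH 7.4 with an equimolar ligand:quadruplex ratio (r = 1). Conditions: NRAS RNA and hras-2 in 10 mM KCl; hras-1 in 100 mM KCl, with ΔTM taken from its second transition. Ramp 1 °C/min from 20 to 95 °C after 5 min equilibration. TM and ΔTM (±0.5 K) versus ligand-free quadruplex.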

The nature of series [2]: Binding affinity to human NRAS G-quadruplex FAM-GGGAGGGGCGGGUCUGGG-TAMRA RNA assessed as quenching of fluorescence emission by FRET titration assay. A digest of the protocol: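 RNA quadruplex, 200 nM, dual-labelled with FAM and TAMRA, in 50 mM Tris-HCl pH 7.4, 10 mM KCl. Titrated with ligand at r = 1–5 ([ligand]/[quadruplex]). The fraction of bound quadruplex was calculated from quenching of fluorescence and fitted to the Hill equation to give KD.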

The next series deals with NIH3T3. In words: Cellular uptake in mouse NIH/3T3 cells assessed as accumulation in nucleoli at 2.5 uM after 4 hrs by propidium iodide staining-based confocal microscopic analysis. In kind it is ADME, cell-based. The settings on record: nih3t3, 4 h. In outline: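 NIH 3T3 cells on coverslips treated with 2.5 μM ligand for 2 or 4 h. Fixed with paraformaldehyde, DRP1 immunostained (FITC), nuclei stained with propidium iodide. Confocal imaging with 543 nm excitation of ligand fluorescence.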

For series [3], the system named is T-24. As to the kind of experiment: Cellular uptake in human T24 cells after 4 hrs by FACS flow cytometric analysis in presence of dynasore. In kind it is ADME, cell-based. The settings on record: t-24, 4 h. In outline: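 T24 cells pretreated 30 min with 80 μM dynasore, then exposed to 5 μM ligand for 4 h. Analysed by flow cytometry (488 nm laser, FL3 680 nm channel), at least 10,000 cells.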

The test system of series [4] is T-24. As to the kind of experiment: Cellular uptake in human T24 cells at 0.5 to 10 uM after 8 hrs by flow cytometric analysis. In kind it is ADME, cell-based. The settings on record: t-24, 8 h. In outline:
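Cells plated at 5 × 10^4 per well and treated next day with ligand at […] for 8 h. Then trypsinized, resuspended in PBS and analysed by flow cytometry (488 nm excitation, FL3 680 nm, log scale), at least 10,000 cells per sample. Uptake read from intrinsic ligand red fluorescence.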

Another series is filed under the species Mus musculus. In words: Thermal stabilization of mouse KRAS G-quadruplex FAM-GCGGGAGGGAGGGAAGGAGGGAGGGAGGGAG-TAMRA DNA assessed as change in melting temperature at 1:5 DNA:ligand ratio by FRET assay. In outline:
(§1)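 FRET melting of 200 nM dual-labelled quadruplex in 50 mM Tris-HCl with KCl (100 mM for htelo and hras-1, 10 mM for KRAS and hras-2). Ligand at r = 5 ([ligand]/[quadruplex]; hras-2 tabulated at r = 4). Samples held 5 min at 20 °C, then heated 1 °C/min to 95 °C. ΔTM is the TM with ligand minus TM without ligand (±0.5 K). For hras-1 both biphasic transitions are given.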

The species entered for series [5] is Homo sapiens. In words: Thermal stabilization of human telomeric G-quadruplex FAM-TTAGGGTTAGGGTTAGGGTTAGGG-TAMRA DNA assessed as change in melting temperature at 1:5 DNA:ligand ratio by FRET assay. A digest of the protocol: as §1
A short description of series [6]: Binding affinity to human telomeric G-quadruplex FAM-TTAGGGTTAGGGTTAGGGTTAGGG-TAMRA DNA assessed as quenching of fluorescence emission by FRET titration assay. A digest of the protocol: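 FRET titration of 200 nM oligonucleotide dual-labelled at its ends with carboxyfluorescein (donor) and tetramethylrhodamine (acceptor), in 50 mM Tris-HCl with KCl (100 mM for htelo and hras-1, 10 mM for KRAS and hras-2). Ligand binding quenches the emission, mainly the acceptor at 580 nm. The fraction of filled sites was fitted to the Hill equation to give apparent KD and the Hill coefficient.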

Series [7] relates to T-24. In words: Binding affinity to interleukin-8 promoter DNA in human T24 cells at 0.5 to 5 uM treated for 24 hrs prior to transfection measured 72 hrs post transfection by dual-luciferase reporter gene assay relative to control. To be noted: in the assay text read “5 uM” for “0.5 to 5 uM”. In kind it is cell-based. A digest of the protocol:
(§2)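 T24 cells pretreated 24 h with ligand (0.5, 2.5, 5 μM). Then co-transfected with jet-PEI: firefly reporter (250 ng/well), either HRAS promoter wild type, HRAS promoter with 4 point mutations in the quadruplex motifs, or IL-8 promoter, plus CMV-Renilla (10 ng/well). Dual-Glo read 72 h post-transfection. Firefly/Renilla expressed as T/C × 100 relative to untreated cells.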
(Reporter assays use an easily measured gene product as a stand-in for the process of interest.)

Series [8] concerns T-24. In words: Induction of apoptosis in human T24 cells by caspase 3/7 assay. In kind it is functional, cell-based.
Series [9] relates to T-24. In words: Antiproliferative activity against human T24 cells by trypan blue assay. In kind it is functional, cell-based.
The subject of series [10] is T-24. In words: Cell cycle arrest in human T24 cells assessed as accumulation at G2/M phase at 10 uM after 48 to 72 hrs by FACS analysis relative to control. In kind it is functional. In outline:
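T24 cells treated with 10 μM ligand for 48 or 72 h. Fixed 1 h at 4 °C in 70% ethanol, then stained with propidium iodide 0.05 mg/mL plus RNase A 0.1 mg/mL for 30 min at room temperature. Analysed by FACS (FL2). Phase percentages compared with control by t-test (p < 0.05).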
For orientation: In flow cytometry, cells or beads pass a laser one at a time.

A further series concerns HEK293. In words: Cell cycle arrest in human HEK293 cells expressing wild type HRAS assessed as accumulation at G2/M phase at 10 uM after 24 hrs by FACS analysis. In kind it is functional, cell-based. In outline:
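HEK293 cells (wild-type HRAS) treated with ligand for 24 h. Ethanol-fixed, stained with propidium iodide/RNase A, and analysed by FACS (FL2) for G0/G1, S and G2/M fractions.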

The test system of series [11] is T-24. As to the kind of experiment: Binding affinity to HRAS quadruplex DNA mutant in human T24 cells assessed as reduction in gene expression at 0.5 to 5 uM treated for 24 hrs prior to transfection measured 72 hrs post transfection by dual-luciferase reporter gene assay relative to control. In kind it is cell-based. In outline: as §2
Series [12] is filed under the species Homo sapiens. As to the kind of experiment: Thermal stabilization of human HRAS2 G-quadruplex FAM-CGGGGCGGGGCGGGGGCGGGGGCG-TAMRA DNA assessed as as change in melting temperature at 1:4 DNA:ligand ratio by FRET assay.
For series [13], the system named is T-24. As to the kind of experiment: Binding affinity to wild type HRAS quadruplex DNA in human T24 cells assessed as reduction in gene expression at 0.5 to 5 uM treated for 24 hrs prior to transfection measured 72 hrs post transfection by dual-luciferase reporter gene assay relative to control. In kind it is cell-based. The arrangement: scale not given: the % may be the effect or the level left. A digest of the protocol:
as §2

For the next series, the system named is T-24 (Homo sapiens). As to the kind of experiment: Cellular uptake in human T24 cells after 4 hrs by FACS flow cytometric analysis in presence of dynasore. To be noted: t24, 4 h.
In series [14] the test system is T-24. In words: Binding affinity to HRAS G-quadruplex DNA in human T24 cells assessed as reduction in p21HRAS level at 5 uM after 48 hrs by immunoblotting analysis. In kind it is cell-based. A digest of the protocol:
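T24 cells treated with 5 μM ligand for 48 or 72 h. Lysates (30 μg) run on 12% SDS-PAGE and immunoblotted with monoclonal anti-HRAS and β-actin antibodies, with HRP detection. HRAS level = (p21HRAS/β-actin treated)/(p21HRAS/β-actin untreated) × 100.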
Background: Immunoblotting shows a protein as a band on a membrane.

Turning to `N=C(N)NCCCNc1c2c(c(NCCNC(=N)N)c3sccc13)C(=O)c1ccccc1C2=O`, the Tm in the series filed under Homo sapiens [1] came to 88 °C. In addition, the Kd in series [2] stood at 90 nM; in series [6], 330 nM. Further, the values for the Drug uptake entry with NIH3T3, with T-24 [3] and in the series on T-24 [4] were “Active”, “Not Active” and “Active”, respectively. Besides, the results for the deltaTm in the series listed under Mus musculus, in the series listed under Homo sapiens [5] and in the series listed under Homo sapiens [12] were 28 K, 23 K and 12 K, respectively. In addition, the result with T-24 [7], with T-24 [8], in the series on T-24 [9], with HEK293 and in the series with T-24 [11] was inactive. In the series with T-24 [10], the Activity was 12%.
On to `N=C(N)NCCCNc1c2c(c(NCCNC(=N)N)c3ccsc13)C(=O)c1ccccc1C2=O`, for which the Tm in the series filed under Homo sapiens [1] amounted to 86 °C. The Kd in [2] turned out to be 120 nM; in series [6], 320 nM. For the same molecule, the Drug uptake result with T-24 [3], with T-24 [4] and in the series on T-24 (Homo sapiens) was “Active” each time. Also, the deltaTm in the series listed under Mus musculus came to 27 K; in the series filed under Homo sapiens [5], 21 K; in the series listed under Homo sapiens [12], 17 K. For the same molecule, the result in the series on T-24 [7], with T-24 [8], in the series on T-24 [9], in the series with HEK293 and in the series with T-24 [11] was inactive. In addition, the Activity stood at 12% with T-24 [10] and 25% with T-24 [13].
`N=C(N)NCCCCNc1c2c(c(NCCCCNC(=N)N)c3sccc13)C(=O)c1ccccc1C2=O`: the Tm in the series listed under Homo sapiens [1] was more than 90 °C. Moreover, the results for the Kd in series [2] and in [6] were 60 nM and 180 nM, respectively. Moreover, the Drug uptake entry with NIH3T3, in the series on T-24 [3], with T-24 [4] and in the series on T-24 (Homo sapiens) was “Active” each time. Further, the deltaTm in the series filed under Mus musculus is 35 K; in the series listed under Homo sapiens [5] it was 34 K; in the series listed under Homo sapiens [12], 26 K. Besides, the outcome in the series with T-24 [7], in the series with T-24 [8], with T-24 [9], with HEK293 and with T-24 [11] was inactive. Further, the Activity is 12% with T-24 [10] and 50% with T-24 [13]. Besides, the outcome in the series with T-24 [14] was Active.
For the molecule `N=C(N)NCCNc1c2c(c(NCCNC(=N)N)c3sccc13)C(=O)c1ccccc1C2=O`, the Tm in the series listed under Homo sapiens [1] was found to be 82 °C. Further, the Kd stood at 380 nM in [2] and 150 nM in series [6]. For the same molecule, the Drug uptake result in the series on NIH3T3 is on record as “Active”; with T-24 [3], “Not Active”; in the series with T-24 [4], “Active”. Also, the deltaTm in the series filed under Mus musculus is 15 K; in the series filed under Homo sapiens [5], 14 K; in the series filed under Homo sapiens [12], 19 K. Besides, the result in the series on T-24 [7], in the series with T-24 [8], in the series with T-24 [9], in the series on HEK293 and with T-24 [11] was inactive. The results for the Activity in the series with T-24 [10] and with T-24 [13] were 12% and 25%, respectively. Moreover, the outcome in the series on T-24 [14] was Active.
On to `N=C(N)NCCCNc1c2c(c(NCCCNC(=N)N)c3sccc13)C(=O)c1ccccc1C2=O`, for which the Tm in the series listed under Homo sapiens [1] turned out to be 88 °C. Further, the results for the Kd in series [2] and in series [6] were 110 nM and 130 nM, respectively. Further, the Drug uptake entry in the series with NIH3T3, in the series on T-24 [3], in the series on T-24 [4] and in the series with T-24 (Homo sapiens) was “Active” throughout. Besides, the deltaTm in the series listed under Mus musculus worked out at 33 K; in the series listed under Homo sapiens [5] it was 21 K; in the series filed under Homo sapiens [12] it was 17 K. Moreover, the outcome in the series with T-24 [7], in the series with T-24 [8], in the series on T-24 [9], in the series with HEK293 and in the series on T-24 [11] was inactive. Also, the results for the Activity in the series on T-24 [10] and in the series with T-24 [13] were 12% and 50%, respectively.
